Paper PMC3228886 (Journal of medicinal chemistry, 2011)
pEC50: −log10 of the molar value. Where a name gives a salt, the structure may show the parent alone.

Key:
human TLR2 = human TLR2 (Homo sapiens, UniProt O60603); experiment: TLR2-specific NF-κB induction reporter gene assay; assay type: cell-based; settings: for TLR2-agonistic activity (in words): TLR2-specific reporter gene assay
How it was run: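 HEK-Blue reporter cells carry stably expressed secreted alkaline phosphatase under NF-κB promoters, inducible by TLR2 agonists. Cells were seeded at ~10⁵ cells/mL and grown to confluency, then stimulated for 12 h with serially diluted test compound. Supernatant sAP was read spectrophotometrically at 620 nm using an alkaline phosphatase-specific chromogen in the detection medium. Samples were run in quadruplicate, reported as means with standard deviations.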

Water solubility = assay type: physicochemical
[1] = system: murine models of immunization; settings: cited from earlier work
rabbit = rabbit models; cited from earlier work
human blood = settings: ex vivo human blood models; cited from earlier work

Sequence of human TLR2 (O60603 21-784): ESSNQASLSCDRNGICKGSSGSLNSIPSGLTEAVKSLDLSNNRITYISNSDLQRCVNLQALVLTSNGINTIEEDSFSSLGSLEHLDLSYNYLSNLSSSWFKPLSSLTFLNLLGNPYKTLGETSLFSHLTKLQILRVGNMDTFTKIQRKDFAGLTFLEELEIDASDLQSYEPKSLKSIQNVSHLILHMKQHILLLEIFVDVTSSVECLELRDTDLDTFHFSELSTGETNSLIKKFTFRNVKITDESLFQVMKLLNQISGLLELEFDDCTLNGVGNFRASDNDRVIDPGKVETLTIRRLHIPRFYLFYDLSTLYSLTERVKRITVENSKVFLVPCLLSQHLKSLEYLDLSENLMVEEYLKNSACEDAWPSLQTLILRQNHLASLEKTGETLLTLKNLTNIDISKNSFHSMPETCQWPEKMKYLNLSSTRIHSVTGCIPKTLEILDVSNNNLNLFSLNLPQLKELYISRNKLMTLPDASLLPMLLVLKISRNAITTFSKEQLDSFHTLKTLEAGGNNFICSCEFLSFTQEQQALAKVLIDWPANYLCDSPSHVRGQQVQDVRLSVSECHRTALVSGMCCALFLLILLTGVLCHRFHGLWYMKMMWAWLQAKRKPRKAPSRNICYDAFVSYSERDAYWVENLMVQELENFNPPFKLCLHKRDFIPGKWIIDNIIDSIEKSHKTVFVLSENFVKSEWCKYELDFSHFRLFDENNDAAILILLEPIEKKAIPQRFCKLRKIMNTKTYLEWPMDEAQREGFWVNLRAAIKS
Sequence of human TLR2 (Q9Y2C9 32-796 partner): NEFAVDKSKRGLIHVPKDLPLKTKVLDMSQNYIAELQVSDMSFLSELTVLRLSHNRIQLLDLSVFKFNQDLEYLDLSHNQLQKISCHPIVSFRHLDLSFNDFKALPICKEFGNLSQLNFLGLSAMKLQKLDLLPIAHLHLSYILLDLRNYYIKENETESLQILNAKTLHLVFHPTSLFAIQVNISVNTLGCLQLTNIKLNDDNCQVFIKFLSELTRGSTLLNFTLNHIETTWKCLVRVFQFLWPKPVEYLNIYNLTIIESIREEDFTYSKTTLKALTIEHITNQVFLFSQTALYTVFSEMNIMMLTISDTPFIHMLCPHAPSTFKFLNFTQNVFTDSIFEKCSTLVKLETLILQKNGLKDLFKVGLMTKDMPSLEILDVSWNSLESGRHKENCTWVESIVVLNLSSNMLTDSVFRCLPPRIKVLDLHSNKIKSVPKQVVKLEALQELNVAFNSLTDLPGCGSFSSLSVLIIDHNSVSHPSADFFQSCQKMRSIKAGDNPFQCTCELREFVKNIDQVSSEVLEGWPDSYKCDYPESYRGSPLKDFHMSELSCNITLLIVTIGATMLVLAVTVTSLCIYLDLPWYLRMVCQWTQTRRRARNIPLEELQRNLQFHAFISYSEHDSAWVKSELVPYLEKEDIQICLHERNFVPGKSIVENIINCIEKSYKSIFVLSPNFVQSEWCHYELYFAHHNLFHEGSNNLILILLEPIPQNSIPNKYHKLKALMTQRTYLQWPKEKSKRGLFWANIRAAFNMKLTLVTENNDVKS

| SMILES | TLR2-agonistic activity (in words) (human TLR2) | other results |
| --- | --- | --- |
| CCCCCCCCCCCCCC(=O)OC[C@H](CSC[C@H](N)C(=O)N[C@@H](CO)C(=O)O)OC(=O)CCCCCCCCCCCCC [Compound 18] | lower in activity than the parent PAM2CS compound |  |
| CCCCCCCCCCCCCCCCCC(=O)OC[C@H](CSC[C@H](N)C(=O)N[C@@H](CO)C(=O)O)OC(=O)CCCCCCCCCCCCCCCCC [Compound 19] | lower in activity than the parent PAM2CS compound |  |
| CCCCCCCCCCCCCCCC(=O)OC[C@H](CSCC[C@H](N)C(=O)N[C@@H](CO)C(=O)O)OC(=O)CCCCCCCCCCCCCCC [Compound 69] | inactive |  |
| CCCCCCCCCCCCCCCC(=O)OC[C@H](CSC[C@H](NC(=O)CC[C@H](N)C(=O)O)C(=O)NCC(=O)OC(C)C)OC(=O)CCCCCCCCCCCCCCC [Compound 11] | virtually inactive |  |
| CC/C=C\C/C=C\C/C=C\CCCCCCCC(=O)OC[C@H](CSC[C@H](N)C(=O)NCC(=O)OC(C)C)OC(=O)CCCCCCC/C=C\C/C=C\C/C=C\CC [Compound 9] | highly active | Water solubility (Water solubility): not water-soluble |
| CCCCCCCCCCCCCCCC(=O)O[C@H](CO)CSC[C@H](N)C(=O)N[C@@H](CO)C(=O)O [Compound 38] | unexpectedly active |  |
| CCOCCOCCOCCCNCC(=O)OC[C@H](CSC[C@H](N)C(=O)N[C@@H](CO)C(=O)O)OC(=O)CNCCCOCCOCCOCC [Compound 24] | inactive |  |
| CCCCCCCCCCCCCCCC(=O)OC[C@H](CSC(C)(C)[C@@H](N)C(=O)N[C@@H](CO)C(=O)OC)OC(=O)CCCCCCCCCCCCCCC [Compound 59] | inactive |  |
| CCCCCCCCCCCCCCCC(=O)OC[C@H](CSC(C)(C)[C@H](N)C(=O)N[C@@H](CO)C(=O)O)OC(=O)CCCCCCCCCCCCCCC [Compound 64] | inactive |  |
| CCCCC/C=C\C/C=C\CCCCCCCC(=O)OC[C@H](CSC[C@H](N)C(=O)NCC(=O)OC(C)C)OC(=O)CCCCCCC/C=C\C/C=C\CCCCC [Compound 8] | highly active | Water solubility (Water solubility): not water-soluble |
| CCCCCCCCCCCCCCCCOC(=O)CSC[C@H](N)C(=O)N[C@@H](CO)C(=O)OC [Compound 50, (S)-methyl 2-((R)-2-amino-3-((2-(hexadecyloxy)-2-oxoethyl)thio)propanamido)-3-hydroxypropanoate, trifluoroacetate] | virtually bereft of activity |  |
| CCCCCCCCCCCCCCCC(=O)OCCSC[C@H](N)C(=O)N[C@@H](CO)C(=O)OC [Compound 44, 2-(((R)-2-amino-3-(((S)-3-hydroxy-1-methoxy-1-oxopropan-2-yl)amino)-3-oxopropyl)thio)ethyl palmitate, trifluoroacetate] | quite active | Water solubility (Water solubility): water-soluble; pEC50 (human TLR2): 8.26 |
| CCCCCCCCCCCCCCCC(=O)OC[C@H](CSC[C@H](N)C(=O)NCC(=O)OC(C)C)OC(=O)CCCCCCCCCCCCCCC [Compound 7] | highly active | Water solubility (Water solubility): not water-soluble |
| CCCCCCCCCCCCCCCC(=O)OCC(CSC[C@H](N)C(=O)N[C@@H](CO)C(=O)O)OC(=O)CCCCCCCCCCCCCCC (stereo partly drawn) [PAM2CS, S-[2,3-bis(palmitoyloxy)-(2RS)-propyl]-R-cysteinyl-S-serine] |  | Adjuvanticity [1]: potently adjuvantic; Local reactogenicity and pyrogenicity (rabbit): devoid; Pro-inflammatory activity (human blood): devoid of any detectable pro-inflammatory activity |
| CCCCCCCCCCCCCCCC(=O)OC[C@@H](O)CSC[C@H](N)C(=O)N[C@@H](CO)C(=O)O [Compound 35] | unexpectedly active |  |
| CCCCCCCCCCCCCCCCOC(=O)CCSC[C@H](N)C(=O)N[C@@H](CO)C(=O)OC [Compound 53, (S)-methyl 2-((R)-2-amino-3-((3-(hexadecyloxy)-3-oxopropyl)thio)propanamido)-3-hydroxypropanoate, trifluoroacetate] | virtually bereft of activity |  |
| CCCCCCCCCCCCCCCC(=O)OCCCSC[C@H](N)C(=O)N[C@@H](CO)C(=O)OC [Compound 47, 3-(((R)-2-amino-3-(((S)-3-hydroxy-1-methoxy-1-oxopropan-2-yl)amino)-3-oxopropyl)thio)propyl palmitate, trifluoroacetate] | completely inactive |  |
| CCCCCCCCCCCC(=O)OC[C@H](CSC[C@H](N)C(=O)N[C@@H](CO)C(=O)O)OC(=O)CCCCCCCCCCC [Compound 17] | lower in activity than the parent PAM2CS compound |  |
| CCCCCCCCCCCCCCCC(=O)OC[C@H](CSCCC(=O)N[C@@H](CO)C(=O)OC)OC(=O)CCCCCCCCCCCCCCC [Compound 74] | inactive |  |
